# This is one part of a sample in which hits are shown more often than they occur.
# ROMK mod: ROMK potassium channel modulators, primary screen, cell-based, thallium flux, MLSMR library | Tet-inducible ROMK, thallium flux fluorescence; actives lie on both sides | B-score at 10 µM | 130,000 compounds, 2% hits | AID 1918, 2009;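 active = signal ratio slope over the read window, or its plate-corrected B-score, at least 3 SD from the plate mean, either direction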;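 also: B-score of the F/F0 ratio slope over 7 to 12 s after thallium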
# Target sequence (P48048 whole entry, looked up): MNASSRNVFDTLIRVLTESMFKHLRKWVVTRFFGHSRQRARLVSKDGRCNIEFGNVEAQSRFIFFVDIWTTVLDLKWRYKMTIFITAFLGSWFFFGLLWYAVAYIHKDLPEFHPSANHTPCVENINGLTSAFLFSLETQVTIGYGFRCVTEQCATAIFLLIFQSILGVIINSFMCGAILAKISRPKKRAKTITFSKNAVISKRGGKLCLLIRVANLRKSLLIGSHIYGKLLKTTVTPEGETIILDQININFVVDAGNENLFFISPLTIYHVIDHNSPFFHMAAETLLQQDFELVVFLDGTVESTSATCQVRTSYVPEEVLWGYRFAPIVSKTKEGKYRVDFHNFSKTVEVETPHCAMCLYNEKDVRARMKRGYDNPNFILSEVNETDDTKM
# Pf gamet viab: late stage P. falciparum gametocyte viability inhibitors, primary screen, ATP luminescence, HTS; P. falciparum stage V gametocytes, 24 h; inhibition, % at 10.9 µM; 150,000 compounds, 0.065% hits; AID 743093, 2013;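 active = inhibition above the mean plus 3 SD of compounds within the control limits, set per campaign, cut at about 38% in these data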;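 also: 0% = DMSO wells and 100% = medium only without gametocytes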
# Biofilm kill mix: clotrimazole potentiators killing C. albicans biofilm, primary screen, 4-compound mixtures; 120,000 compounds, 0.02% hits; C. albicans biofilm persisters + clotrimazole, fluorescence viability; primary screen in compound mixtures of four per well; AID 1242, 2008; inhibition, % at 7.6 µM;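 active = inhibition above 30.3% in the primary screen of four-compound pools, then above 30% when the compound was retested; inconclusive = passed the primary limit but could not be retested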;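 also: compounds exposed to preformed 24 h biofilms for 48 h; 0% = untreated biofilm control and 100% = clotrimazole plus chlorhexidine kill blank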
#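 System: C. albicans CAF4-2 wild-type biofilms; Medium: RPMI/MOPS medium, pH 7.0; Reagent: Clotrimazole, 50 µg/mL; Times: biofilm formation 24 h, compound exposure 48 h, 37 °C; Detection: 2-h Alamar Blue fluorescence, 535/590 nm excitation/emission; Evaluation: percent inhibition of biofilm viability.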
# ROMK hit retest: ROMK channel modulator hit retest, confirmation, cell-based, thallium flux, duplicate, resupplied hits. shares compounds with ROMK mod. fluorescence ratio; hits give low values. normalized thallium flux (F/F0 slope) at 10 µM. 3,000 compounds, 54% hits. AID 1917, 2009;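 active = Flux at 10 µM at least 3 SD below or above vehicle control mean in one or both replicates; inconclusive = no clear call, values can overlap the other calls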
# * marks the source's active call; other numbers are inactive results; ? = inconclusive; / = no result shown.
SMILES,ROMK mod,Pf gamet viab,Biofilm kill mix,ROMK hit retest
COC(=O)CNC(=O)Cn1c(=O)n(Cc2ccc(F)cc2)c(=O)c2sccc21,/,5,/,/
CCN1CCN(CCCNC(=O)c2ccc(/C=C3/Sc4ccccc4N(Cc4ccccc4F)C3=O)cc2)CC1,-3.3*,1,16,0.077
COc1ccc(N2CCN(C(=O)c3ccc(N(C)S(=O)(=O)c4ccc(C)cc4)cc3)CC2)cc1,-1.7,/,7,/
CC(=O)N1CC=C2C(C#N)=C(N)C(C#N)(C#N)C(CCc3ccccc3)C2C1 (centres undefined),-2.7*,29,/,0.062*
O=C(NC1CCCCCC1)c1c2c(nc3ccccc13)CCN(Cc1ccccc1)C2,-4.3*,8,16,0.062*
N#Cc1cn(Cc2cccc(Cl)c2)c2ccccc12,/,4,/,/
Cc1cc(C)cc(NCc2ccncc2)c1,/,4,/,/
O=C(Oc1ccc(=O)n(-c2ccccc2)n1)c1ccc(F)cc1,-3.8*,-18,7,0.053*
C=CCOC(=O)C1=C(C)N=C2SCCC(=O)N2C1/C=C/c1ccccc1 (centres undefined),-0.86,/,5,/
CCO[C@H]1OC(C(=O)N2CCN(Cc3ccc4c(c3)OCO4)CC2)=C[C@@H](c2ccc(C(F)(F)F)cc2)[C@@H]1CCCO,/,/,17,/
C=CCN=C1S/C(=C/c2cccc([N+](=O)[O-])c2)C(=O)N1CC=C,/,-4,14,/
CN(c1ccc(C(=O)N2CCN(Cc3ccc4c(c3)OCO4)CC2)cc1)S(=O)(=O)c1ccccc1,-1.4,/,/,/
Cc1cccn2c(=O)c(C=O)c(N3CCCCCC3)nc12,2.1*,/,/,0.074
O=C(O)c1ccccc1NC(=S)NC(=O)c1sc2ccccc2c1Cl,3.1,-16,5,/
O=C(N/N=C/c1cccs1)c1cc(-c2ccncc2)nc2ccccc12,4.2*,-1,14,0.085
COc1ccc(OCCSc2nnc(C(C)NC(=O)c3ccccc3F)n2C)cc1 (centres undefined),-0.01,4,29,/
O=C(COc1ccc(Br)cc1CNC1CCCCC1)NCCc1ccccc1,-5.2*,-9,5,0.048*
CCCCNS(=O)(=O)NC(=O)C1=C(N2CCCC2)COC1=O,/,-12,/,/
CC(C)c1ccc2c(c1)CCC1C(C)(CN)CCCC21C (centres undefined),/,/,2,0.04*
COCCCNC(=O)CN1C(=O)/C(=C/c2ccccc2)Sc2ccccc21,/,11,22,/
CCOC(=O)N1CC=C2C(C#N)=C(N)C(C#N)(C#N)[C@H](c3ccc(OCC)c(OCC)c3)[C@H]2C1,1.8,/,/,/
CCCCN1/C(=C/c2ccc3ccccc3[n+]2CC)Sc2ccccc21,/,/,11,/
CCOC(=O)/C=C/[C@H]1CC(c2ccccc2)(c2ccccc2)CO1,/,-10,/,/
CCN(CC)c1ccc(/C=N/NC(=O)c2ccccn2)cc1,/,-11,26,/
O=C1CC2(CCCC2)Oc2ccc(F)cc21,/,-15,/,/
SMILES,ROMK mod,Pf gamet viab,Biofilm kill mix,ROMK hit retest
COc1ccccc1-n1c(=S)[nH]c2c(sc(=S)n2-c2ccccc2C)c1=O,-0.045,/,20,/
O=C(O)c1ccoc1CN1CCCCC1,1.7*,15,9,0.075
O=C(NNC(=S)Nc1ccccc1)c1ccc2ncccc2c1,-0.12,14,2,/
COC(=O)c1cccnc1NC(=S)NNC(=O)c1ccccc1,2.2*,-12,/,0.074
Cc1ccc(/C=C2\SC(=S)N(CCCC(=O)Nc3ccccn3)C2=O)cc1,/,-1,/,0.074
O=C1N=C(N2CCOCC2)S/C1=C\c1ccc(-c2ccccc2Cl)o1,/,2,19,0.052*
CCOc1c2ccccc2nn1CCO,/,20,/,/
O=C(C1CC1)N1CCC(c2nc(-c3ccc(S(=O)(=O)N4CCCC4)cc3)no2)CC1,-0.3,/,/,/
COC(=O)CN1C(=O)COc2ccc(Cl)cc21,0.6,/,12,/
COc1ccc(-c2nn(-c3ccccc3)cc2C(=O)O)cc1N,/,-20,/,/
O=C(COC(=O)CNC(=O)c1ccccc1Cl)Nc1ccccc1Cl,/,2,/,/
CCCNC(=O)NS(=O)(=O)c1ccc(Cl)cc1,/,/,10,/
N=c1c2c(-c3ccccc3)c(-c3ccccc3)n(Cc3ccco3)c2ncn1CCCn1ccnc1,-5.6*,/,8,0.048*
COC(=O)CN(C)C(=O)c1ccccc1OC1CCN(S(C)(=O)=O)CC1,/,24,/,/
O=C(CC(c1ccccc1)c1ccccc1)Nc1ccncc1,/,-8,19,0.079
O=C(/C=C/c1ccc([N+](=O)[O-])cc1)NCCSc1ccccc1,/,/,/,?
Cc1cc(=O)cc(C)n1-c1ccccc1Br,/,14,/,/
Cc1cccc(N2C(=O)C3C4CC(=O)C(c5ccccc54)C3C2=O)c1C (centres undefined),-0.32,14,12,/
Cc1ccc(C(=O)Cn2nnc(-c3cccs3)n2)cc1,/,16,13,/
C[C@H](CO)N1C[C@H](C)[C@@H](CN(C)C(=O)NC2CCCCC2)Oc2c(NC(=O)c3ccncc3)cccc2C1=O,/,-17,/,/
O=C1NN(c2ccccc2)C(=O)/C1=C\c1ccc(-c2cc([N+](=O)[O-])ccc2O)o1,/,-2,32,0.054*
N#C/C(=C\c1cccc([N+](=O)[O-])c1)C(=O)NCC1CCCO1 (centres undefined),-11*,9,9,0.042*
CN1CCN(Cc2c(O)ccc3cc(-c4ccccn4)c(=O)oc23)CC1,-3.3*,-19,29,0.059*
O=S(=O)(N1CCCCC1)N1CCN(CC(O)COc2ccc3cc(Br)ccc3c2)CC1 (centres undefined),-0.24,/,/,/
Cc1ccc2c(c1)c1c3n2CCCN(Cc2ccccc2)C3CCC1 (centres undefined),0.51,/,/,/
SMILES,ROMK mod,Pf gamet viab,Biofilm kill mix,ROMK hit retest
CC1(C)[C@@H](O)CC[C@]2(C)C3C(O)C=C4[C@H]5C[C@@](C)(C(=O)O)CC[C@]5(C)CC[C@]4(C)[C@]3(C)CC[C@@H]12 (some centres undefined),/,/,20,0.086
CCc1ccc(/C=C(/C#N)C(N)=S)s1,-1.3,/,10,/
COCc1cc(C)nc2sc(C(=O)Nc3ccccc3OC)c(N)c12,/,27,/,/
COc1ccc(NC(=O)c2c(NC(=O)CCC(=O)O)sc(-c3ccccc3)c2C)cc1,/,6,13,0.08
CCOC(=O)[C@H]1[C@H]2COc3cc(OC)ccc3[C@@H]2N2C(=O)c3cc(C)ccc3NC(=O)[C@@]12C,/,-14,/,/
CC(=O)N1CC=C2C(C#N)=C(N)C(C#N)(C#N)[C@H](c3ccoc3)[C@H]2C1,-0.75,6,/,/
Cc1noc(C)c1COc1ccc(CC(=O)NC2CCCCCC2)cc1,-0.5,-6,-10,/
COc1cccc(C2CC3(CC(C)(C)NC(=S)N3)Oc3cc(O)ccc32)c1 (centres undefined),/,-21,20,/
CC(CC(=O)NCCc1ccc(F)cc1)c1ccccc1 (centres undefined),/,20,/,/
COc1cc(/C=C2/C(=O)CNC2=O)ccc1O,-2.9*,8,10,0.061*
COc1ccc(Cl)cc1NC(=O)CN(C)CC(=O)Nc1ccccc1N1CCOCC1,5.1*,-13,14,?
NCCCCC(N)c1cn([C@@H](CCC(=O)O)C(=O)N2CCNCC2)nn1 (some centres undefined),/,4,/,/
COc1ccc(CC(=O)NNS(=O)(=O)c2ccccc2)cc1OC,-0.064,-4,19,/
Cc1cc(C)[n+]2[nH]c(N)c(N=Nc3ccccc3)c2n1,/,-1,17,/
CCn1cc(/C=N/NC(=O)c2cc3c(ccc4ccccc43)o2)c2ccccc21,1.2,/,/,/

# Bioassay records: PubChem, several laboratories
